In PubChem BioAssay AID624466 (The Scripps Research Institute Molecular Screening Center, 2012):
Hit rate of the full screen: of about 360,000 compounds, about 5,400 (1.5%) were called active.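 The calls were made as follows: active = inhibition above a per-plate cutoff, the mean inhibition of test compounds on that plate plus 3 SD (cut at about 49% in these data); inactive = the rest.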 The entries come from a sample that favours actives as a whole.

biological target: Trace amine-associated receptor 1 (Homo sapiens) (UniProt Q96RJ0); assay: blockers of beta-PEA-driven TAAR1 calcium signal – Fluo-8 calcium fluorescence, CHO RD-HGA16 cells, primary screen (AID 624466); settings: CHO RD-HGA16 TAAR1, Fluo-8 calcium fluorescence, antagonist; at 3 µM; active compounds read high;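 also: 0% = DMSO plus EC80 beta-PEA response and 100% = DMSO alone without agonist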
Outline: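 System: CHO RD-HGA16 cells bearing hTAAR1. Reagent: EC80 β-phenethylamine stimulus. Schedule: seeding 17-24 h prior, 75-min 37 °C, 30-min RT dye loading. Signal: Fluo-8 intracellular calcium dye fluorescence, real-time kinetic reads. Read-out: % inhibition from peak post-agonist over basal fluorescence ratio. Benchmarks: vehicle wells and EC80 agonist wells. Replicates: n of 1.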

Chain of Trace amine-associated receptor 1 (Homo sapiens) (Q96RJ0 whole entry, looked up): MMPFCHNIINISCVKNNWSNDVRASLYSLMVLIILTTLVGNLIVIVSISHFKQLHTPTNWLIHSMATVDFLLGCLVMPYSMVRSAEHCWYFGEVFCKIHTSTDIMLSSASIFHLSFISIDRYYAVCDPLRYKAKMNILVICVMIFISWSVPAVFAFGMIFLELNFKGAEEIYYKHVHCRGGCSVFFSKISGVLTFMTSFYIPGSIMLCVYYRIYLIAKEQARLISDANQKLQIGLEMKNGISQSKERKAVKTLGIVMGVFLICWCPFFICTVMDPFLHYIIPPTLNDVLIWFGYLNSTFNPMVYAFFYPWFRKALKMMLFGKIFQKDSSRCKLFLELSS

inhibition, active:
C/C(=N\Nc1ncc(Cl)cc1Cl)c1ccc(S(=O)(=O)NCc2ccco2)cc1 49.3%
CCCc1cc(C(=O)Nc2ccc(C(=O)OC)cc2)cs1 50.5%
COc1ccc(CCNC(=O)c2ccc(CS(=O)(=O)c3ccc(Br)cc3)o2)cc1OC 77.3%
O=c1[nH]c(CSc2ncc(-c3ccc(F)cc3)n2Cc2ccco2)nc2ccccc12 67.8%
Cc1cccc(S(=O)(=O)CC(=O)Nc2nc(-c3ccccc3)cs2)c1 53.8%

inhibition, inactive:
Cc1ccc(F)cc1S(=O)(=O)Nc1cccc(C(=O)N2CCCC(C(N)=O)C2)c1 (configuration not stated) -13.3%
Cc1ccc(N/C(N)=N/c2nc(C(F)(F)F)cc(C(F)(F)F)n2)cc1 1.49%
C=CC1=CCN(S(=O)(=O)C(C)(C)C)[C@@H]1CCO -20.8%
COc1cccc(C=CC(=O)C=CC=Cc2ccccc2)c1 -24.3%
O=C(C(=O)N1CCC(c2ccccc2)CC1)c1ccccc1 -1.49%
CC(C)(C)NC(=O)CN(C(=O)c1csnn1)c1ccccc1-c1ccccc1 5.99%
COc1ccc(Br)cc1S(=O)(=O)N1CCN=C1C -4.85%
CC1CCN(C(=O)c2ncn3c2C(=O)N[C@@H](C)C3)CC1 -2.44%
COc1cc(/C=N\NC(=O)c2nonc2N)c(OC)cc1Br -10.8%
CC1(C)C(=O)Nc2ccccc2N1C(=O)COC(=O)Cn1cnc2ccccc2c1=O 12.5%
Cc1c(Cl)cnc(NC(=O)COC(=O)c2ccc(S(=O)(=O)NCc3ccco3)cc2)c1Cl -10.1%
C=CCNC(=O)c1cc2nc(C3CC3)cc(C(F)F)n2n1 7.57%
Cc1ccc(S(=O)(=O)N2CCC(=O)N([C@H](COCc3ccccc3)C(C)C)CC2)cc1 1.41%
CCOc1cc(/C=N/NC(=O)c2c(C)nc3ccc(Cl)cn23)ccc1O -3.33%
CCCCCn1nnnc1C1c2ccccc2C(=O)N1Cc1ccco1 (configuration not stated) -12.2%
COC(=O)[C@]12CCCCC=C1N(Cc1ccco1)C(=O)[C@H](CC(=O)NCCCCc1ccccc1)C2 12.7%
Cc1ccc(S(=O)(=O)CC(=O)NC(C)c2ccccc2)cc1 (configuration not stated) -14.5%
